From ChEMBL document CHEMBL2086267, “Discovery of N6-phenyl-1H-pyrazolo[3,4-d]pyrimidine-3,6-diamine derivatives as novel CK1 inhibitors using common-feature pharmacophore model based virtual screening and hit-to-lead optimization” (Eur J Med Chem, 2012)
Blank lines part the entries; values can stand above or below the compound they belong to.

How the values were obtained:
[1] = molecular target: T1, Casein kinase I isoform alpha (Homo sapiens, UniProt P48729); assay: Inhibition of CK1 using KRRRALS(p)VASLPGL as substrate after 40 mins by scintillation counter
Target sequence in this assay (P48729 whole entry, canonical isoform): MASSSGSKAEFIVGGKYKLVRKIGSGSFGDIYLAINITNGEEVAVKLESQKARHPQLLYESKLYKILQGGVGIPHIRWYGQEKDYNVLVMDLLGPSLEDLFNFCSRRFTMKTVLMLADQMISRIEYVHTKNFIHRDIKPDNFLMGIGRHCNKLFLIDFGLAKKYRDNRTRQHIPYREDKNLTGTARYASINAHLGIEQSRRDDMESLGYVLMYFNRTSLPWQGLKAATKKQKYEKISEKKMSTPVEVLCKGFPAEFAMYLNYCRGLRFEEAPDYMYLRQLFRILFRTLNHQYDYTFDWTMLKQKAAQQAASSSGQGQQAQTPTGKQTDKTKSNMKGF

[2] = molecular target: T1, Casein kinase I isoform alpha; assay: Inhibition of CK1 using KRRRALS(p)VASLPGL as substrate at 10 uM after 40 mins by scintillation counter
Procedure, shortened: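 Radiometric CK1 assay with substrate KRRRALS(p)VASLPGL and [γ-³³P]ATP plus 10 mM Mg acetate, in 20 mM MOPS, 1 mM EDTA, 0.01% Brij-35 and 5% glycerol. Reactions were spotted onto P30 filtermat, washed three times for 5 min in 75 mM phosphoric acid and once in methanol, dried, then scintillation counted. Run twice; mean activity reported.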

[3] = molecular target: ALK tyrosine kinase receptor (Homo sapiens) (UniProt Q9UM73); assay: Inhibition of ALK at 10 uM
Sequence of ALK tyrosine kinase receptor (Homo sapiens) (Q9UM73 19-1620 limits assumed): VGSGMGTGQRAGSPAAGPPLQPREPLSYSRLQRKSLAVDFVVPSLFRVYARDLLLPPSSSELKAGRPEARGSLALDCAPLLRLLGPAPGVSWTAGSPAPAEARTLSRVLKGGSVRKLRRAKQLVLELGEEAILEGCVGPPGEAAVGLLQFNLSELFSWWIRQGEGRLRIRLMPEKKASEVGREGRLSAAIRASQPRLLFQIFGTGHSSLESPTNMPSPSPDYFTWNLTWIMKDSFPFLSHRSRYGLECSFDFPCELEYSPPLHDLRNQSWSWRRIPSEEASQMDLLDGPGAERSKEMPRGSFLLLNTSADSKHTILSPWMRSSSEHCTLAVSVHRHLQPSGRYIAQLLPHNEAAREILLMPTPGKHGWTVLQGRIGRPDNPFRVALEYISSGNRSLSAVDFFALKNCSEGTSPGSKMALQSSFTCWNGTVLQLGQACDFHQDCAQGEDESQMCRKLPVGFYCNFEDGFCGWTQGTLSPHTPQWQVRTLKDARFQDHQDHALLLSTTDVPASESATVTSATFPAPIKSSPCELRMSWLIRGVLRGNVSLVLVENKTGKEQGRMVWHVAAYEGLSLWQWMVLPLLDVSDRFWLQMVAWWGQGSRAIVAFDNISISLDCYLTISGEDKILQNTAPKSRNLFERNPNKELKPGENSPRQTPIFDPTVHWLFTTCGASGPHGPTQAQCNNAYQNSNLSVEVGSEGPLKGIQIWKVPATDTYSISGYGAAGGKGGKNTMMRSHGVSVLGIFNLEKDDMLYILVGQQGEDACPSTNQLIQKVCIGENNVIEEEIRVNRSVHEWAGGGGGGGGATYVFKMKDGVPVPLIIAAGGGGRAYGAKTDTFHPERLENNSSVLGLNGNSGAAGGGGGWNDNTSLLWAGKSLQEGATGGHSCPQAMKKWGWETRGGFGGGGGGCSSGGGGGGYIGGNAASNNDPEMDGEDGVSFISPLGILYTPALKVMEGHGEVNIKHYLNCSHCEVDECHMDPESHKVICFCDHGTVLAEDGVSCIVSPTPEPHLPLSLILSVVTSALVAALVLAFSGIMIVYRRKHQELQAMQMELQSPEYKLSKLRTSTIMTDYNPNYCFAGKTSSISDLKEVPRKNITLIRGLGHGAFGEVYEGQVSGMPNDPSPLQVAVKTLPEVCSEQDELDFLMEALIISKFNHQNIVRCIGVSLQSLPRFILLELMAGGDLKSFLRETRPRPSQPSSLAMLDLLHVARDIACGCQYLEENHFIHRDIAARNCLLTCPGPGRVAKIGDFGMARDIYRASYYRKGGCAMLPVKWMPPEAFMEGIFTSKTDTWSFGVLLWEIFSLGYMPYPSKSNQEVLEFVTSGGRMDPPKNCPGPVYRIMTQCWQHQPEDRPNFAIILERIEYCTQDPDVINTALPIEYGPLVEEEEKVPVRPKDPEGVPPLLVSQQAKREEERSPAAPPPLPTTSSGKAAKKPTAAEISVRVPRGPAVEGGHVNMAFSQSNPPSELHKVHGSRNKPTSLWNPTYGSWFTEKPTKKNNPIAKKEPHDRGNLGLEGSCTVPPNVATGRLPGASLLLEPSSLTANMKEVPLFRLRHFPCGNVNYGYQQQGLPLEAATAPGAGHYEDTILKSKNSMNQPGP
Procedure, shortened: (§1)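 Kinase inhibition was tested through a commercial kinase profiling service. Each assay was run twice and mean activity calculated.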

[4] = molecular target: Tyrosine-protein kinase receptor UFO (Homo sapiens) (UniProt P30530); assay: Inhibition of Axl at 10 uM; procedure, shortened: as §1
[5] = molecular target: Serine/threonine-protein kinase mTOR (Homo sapiens) (UniProt P42345); assay: Inhibition of mTOR at 10 uM; procedure, shortened: as §1
[6] = molecular target: Serine/threonine-protein kinase PLK1 (Homo sapiens) (UniProt P53350); assay: Inhibition of Plk1 at 10 uM; procedure, shortened: as §1
Sequence of Serine/threonine-protein kinase PLK1 (Homo sapiens) (P53350 whole entry): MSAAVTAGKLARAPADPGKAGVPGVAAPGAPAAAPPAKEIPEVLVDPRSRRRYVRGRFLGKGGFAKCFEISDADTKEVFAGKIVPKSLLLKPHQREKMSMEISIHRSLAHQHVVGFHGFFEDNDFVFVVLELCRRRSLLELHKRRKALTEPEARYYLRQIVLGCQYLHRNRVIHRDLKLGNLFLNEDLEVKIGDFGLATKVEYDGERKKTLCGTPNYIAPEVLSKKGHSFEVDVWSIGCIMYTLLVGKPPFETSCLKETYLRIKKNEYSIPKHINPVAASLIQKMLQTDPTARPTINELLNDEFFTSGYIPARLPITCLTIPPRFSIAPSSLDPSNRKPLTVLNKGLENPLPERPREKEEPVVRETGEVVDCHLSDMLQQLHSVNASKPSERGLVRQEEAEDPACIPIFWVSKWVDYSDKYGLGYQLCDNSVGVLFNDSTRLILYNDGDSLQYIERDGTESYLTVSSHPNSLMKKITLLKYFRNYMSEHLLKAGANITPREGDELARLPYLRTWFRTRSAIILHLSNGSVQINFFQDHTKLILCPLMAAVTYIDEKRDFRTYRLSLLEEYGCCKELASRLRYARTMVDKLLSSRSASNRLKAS

[7] = molecular target: Hepatocyte growth factor receptor (Homo sapiens) (UniProt P08581); assay: Inhibition of Met at 10 uM; procedure, shortened: as §1
[8] = molecular target: Epidermal growth factor receptor (Homo sapiens) (UniProt P00533); assay: Inhibition of EGFR at 10 uM; procedure, shortened: as §1
Sequence of Epidermal growth factor receptor (Homo sapiens) (P00533 whole entry): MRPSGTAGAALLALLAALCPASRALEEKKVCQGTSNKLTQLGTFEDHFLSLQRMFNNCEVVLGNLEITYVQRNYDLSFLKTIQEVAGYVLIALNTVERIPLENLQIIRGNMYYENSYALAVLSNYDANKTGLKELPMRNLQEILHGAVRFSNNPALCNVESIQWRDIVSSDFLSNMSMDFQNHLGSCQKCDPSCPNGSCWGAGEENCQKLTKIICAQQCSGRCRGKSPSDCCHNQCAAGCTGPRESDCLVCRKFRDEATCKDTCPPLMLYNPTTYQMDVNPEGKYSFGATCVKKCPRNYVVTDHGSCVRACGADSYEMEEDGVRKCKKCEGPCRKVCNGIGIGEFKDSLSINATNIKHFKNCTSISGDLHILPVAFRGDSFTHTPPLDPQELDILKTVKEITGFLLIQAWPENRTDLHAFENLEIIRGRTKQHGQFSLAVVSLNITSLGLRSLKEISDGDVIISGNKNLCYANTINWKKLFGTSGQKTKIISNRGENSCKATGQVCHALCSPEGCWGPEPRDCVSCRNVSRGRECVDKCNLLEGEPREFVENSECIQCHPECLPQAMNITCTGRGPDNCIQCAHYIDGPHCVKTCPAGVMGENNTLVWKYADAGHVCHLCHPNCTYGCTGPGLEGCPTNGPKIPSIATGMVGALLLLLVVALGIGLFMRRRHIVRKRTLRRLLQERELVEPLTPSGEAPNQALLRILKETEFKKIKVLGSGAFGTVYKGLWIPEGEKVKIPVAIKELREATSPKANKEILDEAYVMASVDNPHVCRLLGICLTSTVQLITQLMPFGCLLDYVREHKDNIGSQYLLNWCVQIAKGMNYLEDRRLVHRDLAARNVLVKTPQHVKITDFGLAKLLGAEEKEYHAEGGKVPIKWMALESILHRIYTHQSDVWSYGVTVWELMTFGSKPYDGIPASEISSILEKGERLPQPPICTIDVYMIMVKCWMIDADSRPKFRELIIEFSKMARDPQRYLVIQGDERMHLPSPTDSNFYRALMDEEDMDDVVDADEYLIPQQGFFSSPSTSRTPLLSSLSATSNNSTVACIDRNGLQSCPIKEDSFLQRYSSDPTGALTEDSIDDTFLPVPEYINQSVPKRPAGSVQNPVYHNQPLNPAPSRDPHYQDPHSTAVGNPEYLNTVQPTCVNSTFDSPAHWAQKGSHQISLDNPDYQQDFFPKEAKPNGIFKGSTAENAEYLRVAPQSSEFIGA

[9] = molecular target: Cyclin-dependent kinase 1 (Homo sapiens) (UniProt P06493); assay: Inhibition of CDK1 at 10 uM; procedure, shortened: as §1
[10] = molecular target: Fibroblast growth factor receptor 2 (Homo sapiens) (UniProt P21802); assay: Inhibition of FGFR2 at 10 uM; procedure, shortened: as §1
[11] = molecular target: Glycogen synthase kinase-3 alpha (Homo sapiens) (UniProt P49840); assay: Inhibition of GSK3alpha at 10 uM; procedure, shortened: as §1
[12] = molecular target: Receptor-type tyrosine-protein kinase FLT3 (Homo sapiens) (UniProt P36888); assay: Inhibition of Flt3 at 10 uM; procedure, shortened: as §1
[13] = molecular target: Platelet-derived growth factor receptor alpha (Homo sapiens) (UniProt P16234); assay: Inhibition of PDGFRalpha at 10 uM; procedure, shortened: as §1
[14] = molecular target: Vascular endothelial growth factor receptor 2 (Homo sapiens) (UniProt P35968); assay: Inhibition of KDR at 10 uM; procedure, shortened: as §1
Sequence of Vascular endothelial growth factor receptor 2 (Homo sapiens) (P35968 whole entry): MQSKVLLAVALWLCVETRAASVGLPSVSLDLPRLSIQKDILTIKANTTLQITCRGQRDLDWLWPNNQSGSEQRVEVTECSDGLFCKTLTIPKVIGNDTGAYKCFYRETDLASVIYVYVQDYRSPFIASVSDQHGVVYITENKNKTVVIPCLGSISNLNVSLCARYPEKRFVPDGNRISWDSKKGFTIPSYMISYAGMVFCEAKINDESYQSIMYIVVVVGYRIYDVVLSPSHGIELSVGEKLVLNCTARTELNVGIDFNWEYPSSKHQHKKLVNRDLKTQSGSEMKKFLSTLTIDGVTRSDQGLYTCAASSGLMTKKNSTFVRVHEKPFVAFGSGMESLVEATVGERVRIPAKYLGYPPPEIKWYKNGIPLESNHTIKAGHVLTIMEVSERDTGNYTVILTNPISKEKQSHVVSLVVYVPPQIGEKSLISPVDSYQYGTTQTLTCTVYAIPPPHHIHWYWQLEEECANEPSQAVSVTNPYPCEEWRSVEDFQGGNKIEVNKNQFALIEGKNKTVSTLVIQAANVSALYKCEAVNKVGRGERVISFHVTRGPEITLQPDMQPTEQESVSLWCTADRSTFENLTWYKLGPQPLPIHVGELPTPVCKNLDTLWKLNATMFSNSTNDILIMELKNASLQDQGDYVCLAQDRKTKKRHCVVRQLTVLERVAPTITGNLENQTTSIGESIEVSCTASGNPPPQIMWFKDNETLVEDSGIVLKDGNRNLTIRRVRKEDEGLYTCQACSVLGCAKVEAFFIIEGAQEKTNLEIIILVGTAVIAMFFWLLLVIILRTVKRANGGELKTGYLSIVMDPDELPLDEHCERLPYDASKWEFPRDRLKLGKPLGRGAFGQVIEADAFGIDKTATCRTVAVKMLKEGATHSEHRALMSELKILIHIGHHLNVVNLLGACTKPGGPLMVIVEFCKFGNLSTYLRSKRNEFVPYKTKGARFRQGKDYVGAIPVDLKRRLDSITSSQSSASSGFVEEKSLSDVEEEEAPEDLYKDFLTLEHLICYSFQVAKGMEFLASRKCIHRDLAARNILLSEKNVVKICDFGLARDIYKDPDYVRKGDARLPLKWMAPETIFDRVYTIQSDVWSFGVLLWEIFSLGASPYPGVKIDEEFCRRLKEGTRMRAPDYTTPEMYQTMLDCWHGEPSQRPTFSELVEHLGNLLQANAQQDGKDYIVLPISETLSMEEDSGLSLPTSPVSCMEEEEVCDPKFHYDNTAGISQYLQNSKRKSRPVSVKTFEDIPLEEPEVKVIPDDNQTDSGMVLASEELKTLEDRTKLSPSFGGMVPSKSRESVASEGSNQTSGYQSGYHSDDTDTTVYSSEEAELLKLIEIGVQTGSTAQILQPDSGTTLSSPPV

SMILES: CC(C)(C)c1cc(NC(=O)Nc2cccc(Nc3ncc4c(N)n[nH]c4n3)c2)n[nH]1
IC50 [1]: 0.142 µM

SMILES: Nc1n[nH]c2nc(Nc3ccc(NC(=O)Nc4ccc(F)c(Cl)c4)cc3)ncc12
IC50 [1]: > 10 µM

SMILES: COc1cc(OC)c(C=C2C(O)=Nc3ccccc32)c(OC)c1 [IC261]
IC50 [1]: 1 µM

SMILES: Nc1[nH]nc2nc(Nc3cccc(NC(=O)Nc4ccc(F)c(Cl)c4)c3)ncc12
IC50 [1]: 0.078 µM

SMILES: CC[C@H](CO)Nc1nc(Nc2cccc(-c3ccccn3)c2)c2ncn(C(C)C)c2n1
IC50 [1]: 0.014 µM

Second part, the compound after the results:

IC50 [1]: > 10 µM
SMILES: C[C@@H](NC(=O)Nc1ccc(Nc2ncc3c(N)n[nH]c3n2)cc1)c1ccccc1

IC50 [1]: 2.47 µM
SMILES: C[C@@H](NC(=O)Nc1cccc(Nc2ncc3c(N)[nH]nc3n2)c1)c1ccccc1

IC50 [1]: 10 µM
SMILES: NCCNS(=O)(=O)c1ccc(Cl)c2ccncc12

inhibition [2]: 100%
inhibition [3]: 26%
inhibition [4]: 46%
inhibition [5]: 0%
inhibition [6]: 0%
inhibition [7]: 99%
inhibition [8]: 92%
inhibition [9]: 42%
inhibition [10]: 35%
inhibition [11]: 34%
inhibition [12]: 90%
inhibition [13]: 82%
inhibition [14]: 96%
SMILES: Nc1n[nH]c2nc(Nc3cccc(NC(=O)Nc4ccc(F)c(Cl)c4)c3)ncc12
